Rows were chosen to be rich in hits. Some 2.3% of all compounds tested hit in one or more screens of this group.
OXTR ag – agonists of human oxytocin receptor; P30559; CHO-OTR cells, Fluo-8 calcium fluorescence; normalized: DMSO 0%, oxytocin 100%; activation, % at 3 µM; hit rate 0.32% among 320,000; AID 2435;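 active = activation above the mean of all tested compounds plus 3 SD, cutoff set per screening run, cut at about 20% in these data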;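 note: peak over basal fluorescence ratio from a 100 s FLIPR kinetic read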
TAAR1 antagonist – antagonists of human TAAR1. AID 624466. inhibition, % at 3 µM. hit rate 1.5% among 360,000. CHO RD-HGA16 TAAR1, Fluo-8 calcium fluorescence, antagonist;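 active = inhibition above a per-plate cutoff, the mean inhibition of test compounds on that plate plus 3 SD, cut at about 49% in these data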;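 note: 0% = DMSO plus EC80 beta-PEA response and 100% = DMSO alone without agonist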
Target sequence (Q96RJ0 whole entry, looked up): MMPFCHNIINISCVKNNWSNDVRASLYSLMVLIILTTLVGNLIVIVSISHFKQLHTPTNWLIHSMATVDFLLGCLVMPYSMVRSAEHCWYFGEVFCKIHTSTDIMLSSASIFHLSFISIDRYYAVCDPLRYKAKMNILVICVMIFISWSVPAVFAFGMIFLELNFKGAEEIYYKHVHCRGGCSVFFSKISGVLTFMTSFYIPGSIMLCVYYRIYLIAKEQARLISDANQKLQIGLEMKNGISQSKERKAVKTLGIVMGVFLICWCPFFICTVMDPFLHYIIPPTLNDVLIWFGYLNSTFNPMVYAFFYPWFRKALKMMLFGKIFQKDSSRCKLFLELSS
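Assay system: CHO-derived RD-HGA16 cells stably expressing human TAAR1 plus Gα16. Timing: 140 s kinetic read after compound, 140 s after agonist. Technique: kinetic Fluo-8 calcium fluorescence measurement. Measure: % inhibition of agonist calcium response.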
OXTR potentiator – human OXTR potentiation; CHO-OTR cells, Fluo-8 calcium fluorescence, potentiator mode; 0% = oxytocin EC15, 100% = EC100; P30559; activation, % at 3 µM; hit rate 0.061% among 320,000;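 active = activation above that plate's cutoff, the mean activation of tested compounds plus 3 SD, cut at about 6.6% in these data, passing the limit was not always enough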;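 note: 100% uses oxytocin at 75 nM as the full agonist control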
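Replication – single well per compound, singlicate · Assay system – CHO cell line stably expressing human OTR · Timing – 6 min pre-incubation, 100 s read · Measure – normalized max/min fluorescence ratio, % activation · Doses – 3.0 µM, one dose · Detection – Fluo-8 calcium dye fluorescence · Probe or stimulus – oxytocin near EC15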
TAAR1 agonist – agonists of human TAAR1; Q96RJ0; CHO RD-HGA16 TAAR1, Fluo-8 calcium fluorescence; vehicle wells 0%, saturating PEA agonist 100%; activation, % at 3 µM; hit rate 0.99% among 360,000;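 active = activation above the mean activation of all test compounds in the run plus 3 SD, cut at about 38% in these data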
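System: CHO RD-HGA16 cells carrying human TAAR1 plus Gα16; Incubation: 17-24 h seeding, 75 min 37 °C dye, 30 min RT; Measured by: Fluo-8 fluorescence, 5 s baseline then 140 s kinetic read; Control set: DMSO and PEA EC100; Replication: single well for each compound.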
V1R ag counter – activates human V1a receptor in oxytocin agonist counter-screen | activation, % at 3 µM | hit rate 0.25% among 320,000 | AID 2797 | CHO-V1R cells, Fluo-8 calcium fluorescence, agonist mode; 0% DMSO, 100% 3 nM vasopressin;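 active = activation above the mean activation of all tested compounds plus 3 SD, per screening run, cut at about 20% in these data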;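 note: signal is peak over basal fluorescence ratio across a 100 second FLIPR read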
TAAR1 ag conf – confirmation of human TAAR1 agonists; shares compounds with TAAR1 agonist; CHO RD-HGA16 TAAR1, Fluo-8 calcium fluorescence; scaled: DMSO 0%, maximal phenethylamine 100%; activation, % at 3 µM; hit rate 82% among 2,400; AID 651783;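 active = activation above a cutoff set at the run's mean compound activation plus 3 SD, cut at about 39% in these data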
Ga16 nonsel ag – nonselective agonist in parental cells, TAAR1 agonist counter-screen; shares compounds with TAAR1 agonist; CHO-Ga16 parental, Fluo-8 calcium fluorescence; normalized to maximal ATP response, DMSO zero; activation, % at 3 µM; hit rate 50% among 2,400; AID 651787;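 active = activation above the run cutoff, the mean activation over all tested wells plus 3 SD, cut at about 12% in these data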;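 note: 0% = DMSO wells and 100% = maximal ATP response on the peak over basal ratio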
TAAR1 desens – counter-screen for human TAAR1 agonists: agonists that desensitize TAAR1 | shares compounds with TAAR1 agonist | hit rate 46% among 2,400 | inhibition, % at 3 µM | CHO RD-HGA16 hTAAR1, Fluo-8 calcium, beta-PEA response inhibition | AID 651951;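 active = inhibition above the run cutoff, the mean inhibition of all test compounds plus 3 SD, cut at about 49% in these data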;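 note: beta-PEA stimulus applied at its EC80; loss of beta-PEA calcium signal after compound pretreatment read as receptor desensitization; 0% = DMSO with beta-PEA at EC80 and 100% = DMSO alone without agonist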
Ga16 antag count – nonselective Ga16 antagonist in TAAR1 agonist counter-screen | shares compounds with TAAR1 agonist | CHO-Ga16 ATP-induced calcium, Fluo-8 fluorescence | inhibition, % at 3 µM | hit rate 39% among 2,400 | AID 651952;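 active = inhibition above the plate's mean compound inhibition plus 3 SD, computed per plate, cut at about 22% in these data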;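 note: 0% = EC80 ATP with DMSO and 100% = DMSO wells without ATP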
Numbers without * were called inactive; . = no result shown.

SMILES	OXTR ag	TAAR1 antagonist	OXTR potentiator	TAAR1 agonist	V1R ag counter	TAAR1 ag conf	Ga16 nonsel ag	TAAR1 desens	Ga16 antag count
O=C(C(=O)N1CCc2ccccc2C1)c1cn(CC(=O)N2CCCCC2)c2ccccc12	-2	70*	3	80*	0	102*	2	86*	12
CC(C)C[C@H]1CN=C(Nc2ccccc2)N1CCCC1CCCC1	9	2	-6	57*	3	74*	36*	26	24*
O=C(CNCC1CCCCC1)Nc1ccc(OC(F)(F)F)cc1	5	41	-5	74*	1	76*	51*	49*	33*
O=C1OC(N2CCN(C(=O)C3CCCO3)CC2)c2ccccc21 (configuration not stated)	1	-11	-13	15	2	.	.	.	.
NC(=O)Nc1ccc(C(=O)OCC(=O)c2c[nH]c3ccccc23)cc1	1	4	-4	48*	0	59*	0	15	13
Cc1cc([N+](=O)[O-])nn1CC(=O)N1CCc2ccccc2C1	0	-2	0	61*	0	45*	8	12	5
CC(C)(C)OC(=O)C[C@@H]1C/C=C\C[C@H](CC(=O)N(CCO)Cc2ccccc2)C(=O)NC[C@@H](c2ccccc2)OC1=O	-2	12	-3	7	-1	.	.	.	.
COc1ccc(N2CCN(C(=O)c3ccc4c(c3)CCN4S(C)(=O)=O)CC2)cc1	.	-4	.	-2	.	.	.	.	.
c1ccc(C[C@H]2CN=C(Nc3ccccc3)N2CCCC2CCCCC2)cc1	3	-2	-2	47*	1	20	3	13	13
CCOc1ccc(-c2c(C(=O)N/N=C/c3ccco3)nnn2-c2nonc2N)cc1	6	-13	-6	92*	16	64*	49*	16	6
C[C@H]1[C@@H](c2ccccc2)Oc2ccc(Cl)cc2S(=O)(=O)N1Cc1ccc(F)cc1F	.	-27	.	2	.	.	.	.	.
C[C@@H](C(=O)NCCc1ccccc1)N1C(=O)N2CCc3c([nH]c4ccccc34)[C@@]2(C)C1=O	3	68*	-4	71*	0	68*	5	31	13
Cc1sc(NC(=O)C2CCCCC2C(=O)O)c(C(N)=O)c1-c1ccc(C(C)(C)C)cc1 (configuration not stated)	0	46	-5	67*	0	43*	20*	40	13
COc1ccc(-c2ccc3c(n2)CCCN3S(=O)(=O)c2ccc(F)cc2)cc1	.	5	.	2	.	.	.	.	.
COc1cccc(C=NN2CCCCCC2)c1OC	.	-14	.	0	.	.	.	.	.
CCOC(=O)[C@]12CCC=C1N(Cc1ccc3c(c1)OCO3)C(=O)[C@H](CC(=O)NCCc1ccccc1OC)C2	.	38	.	60*	.	91*	3	76*	-2
CCN(CC)S(=O)(=O)c1cccc(C(=O)NCC2(N3CCOCC3)CCCCC2)c1	.	-1	.	0	.	.	.	.	.
CC1(c2ccc(OC(F)F)cc2)NC(=O)N(CC(=O)c2ccc3c(c2)OCO3)C1=O (configuration not stated)	41*	96*	-22	136*	39*	118*	81*	102*	49*
COc1ccc(C(C(=O)NC2CCCC2)N(Cc2ccco2)C(=O)c2snc(C(N)=O)c2N)cc1OC (configuration not stated)	1	43	-15	14	1	.	.	.	.
O=C(NCCc1ccc(F)cc1)c1coc(=O)c(Br)c1	0	35	-11	68*	0	66*	1	16	8
N=c1ncn(C2OC(CO)C(O)C2O)c2nc(Br)[nH]c12 (configuration not stated)	.	-13	.	0	.	.	.	.	.
